Drawing on ChEMBL document CHEMBL1132614, “Novel inhibitors of carboxypeptidase G2 (CPG2): potential use in antibody-directed enzyme prodrug therapy” (J Med Chem, 1999), this text covers IC50 and Vmax for eight compounds.

The subject of series [1] is LS174T. The series is described as follows: The compound was evaluated for the cytotoxicity towards LS174T cells. It counts as functional, cell-based. Conditions: Homo sapiens. Put shortly:
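LS174T human colon adenocarcinoma cells (CEA-expressing) exposed to graded inhibitor, 0.01–500 μM in medium, for 1 h at 37 °C. Cells were washed once, grown a further 6 days, and survival was read by SRB assay to give IC50.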

In series [2] the test system is LS174T. The series is described as follows: The compound was evaluated for the cytotoxicity with the compound alone against LS174T cells. It counts as functional, cell-based. Conditions: Homo sapiens. Put shortly: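 LS174T cells were exposed to graded compound alone (0.01–500 μM in medium) for 1 h at 37 °C, with no conjugate. Cells were washed once with medium and cultured a further 6 days. Survival was measured by sulforhodamine B (SRB) assay.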

Series [3] has as its system LS174T. Briefly: Cytotoxicity in conjugate with 2-(4-Methoxy-phenylsulphanylcarbonylamino)-pentanedioic acid at a concentration of 50 micuM against LS174T cells. It counts as functional, cell-based. The note with it: Homo sapiens.
The test system of series [4] is LS174T. Briefly: Cytotoxicity in conjugate with F(ab')2-A5B7-CPG2 and 2-(4-Methoxy-phenylsulphanylcarbonylamino)-pentanedioic acid at a concentration of 50 uM against LS174T cells. The class given is functional, cell-based. Conditions: Homo sapiens. Put shortly: (§1)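 LS174T human colon adenocarcinoma cells (CEA-expressing) were exposed to F(ab')2-A5B7-CPG2 conjugate (3.32 μg/mL, 0.505 U/mL) for 1 h at 37 °C and washed twice to remove unbound conjugate. They were then exposed for 1 h at 37 °C to graded prodrug plus the stated fixed CPG2 inhibitor level (25 or 50 μM). After a wash, cells grew 6 days; survival was measured by SRB assay.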

The test system of series [5] is LS174T. Briefly: The compound was evaluated for the cytotoxicity in conjugate with F(ab')2-A5B7-CPG2 against LS174T cells. It counts as functional, cell-based. The note with it: Homo sapiens. Summed up: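 They then received graded prodrug (0.01–500 μM in medium) for 1 h at 37 °C to generate the phenol mustard in situ. After a wash and a further 6 days, survival was measured by SRB assay.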

The test system of series [6] is LS174T. Briefly: Cytotoxicity in conjugate with F(ab')2-A5B7-CPG2 and 2-(4-Methoxy-phenylsulphanylcarbonylamino)-pentanedioic acid at a concentration of 25 uM against LS174T cells. The class given is functional, cell-based. Conditions: Homo sapiens. Summed up: as §1
A short description of series [7]: The compound was evaluated for the apparent Vmax through Lineweaver-Burke Plot of MTX turnover by CPG2 at a concentration of 0.5 (uM). It counts as ADME. Summed up:
(§2)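 CPG2 (10 μL of 28.66 μg/mL stock) in a 1-mL cuvette; reaction started with 990 μL methotrexate (3.077–70 μM) alone or with inhibitor at fixed 0.5 or 1.0 μM (final). Buffer was 0.1 M Tris-HCl pH 7.3, 0.1 mM ZnCl2, 37 °C. A320 decrease over 0–60 s gave initial velocities; apparent Vmax came from Lineweaver–Burk plots.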

A short description of series [8]: The compound was evaluated for the apparent Vmax through Lineweaver-Burke Plots of MTX turnover by CPG2 at a concentration of 1 (uM). It counts as ADME. Put shortly: as §2
Series [9] can be described thus: The compound was evaluated for the apparent Vmax through Lineweaver-Burke Plots of MTX turnover by CPG2 at a concentration of 0 (uM). It counts as ADME. Summed up: as §2

Some results are limits rather than exact numbers.

Take `Cc1ccc(SC(=O)NC(CCC(=O)O)C(=O)O)cc1` (stereo not given): the half-maximal inhibitory concentration (IC50) in [1] was > 500 µM. With `O=C(O)CCC(NC(=O)Oc1ccc(N(CCCl)CCCl)cc1)C(=O)O` (stereo not given), the half-maximal inhibitory concentration (IC50) in series [2] stood at 23.2 µM; in [3], 24 µM; in [4], 16.2 µM; in series [5], 0.8 µM; in [6], 3.3 µM. Take `COc1cccc(SC(=O)NC(CCC(=O)O)C(=O)O)c1` (stereo not given): the half-maximal inhibitory concentration (IC50) in series [1] was > 500 µM. Regarding `Cc1cccc(SC(=O)NC(CCC(=O)O)C(=O)O)c1` (stereo not given), the half-maximal inhibitory concentration (IC50) in series [1] is > 500 µM.

`Nc1ccc(SC(=O)NC(CCC(=O)O)C(=O)O)cc1` (stereo not given) returned an IC50 in series [1] of 416 µM. For the compound `COc1ccc(SC(=O)N[C@@H](CCC(=O)O)C(=O)O)cc1`, the IC50 in series [1] is > 500 µM.

For the compound `COc1ccc(SC(=O)N[C@H](CCC(=O)O)C(=O)O)cc1`, the Vmax in [7] was 47.7 µM/min; in [8], 42.3 µM/min; in series [9] it was 80 µM/min. In series [1], the IC50 was > 500 µM. As to `Nc1cccc(SC(=O)NC(CCC(=O)O)C(=O)O)c1` (stereo not given), the IC50 in series [1] was > 500 µM.
